Screening data as filed in PubChem BioAssay.
S100A4 MyoIIA: inhibitors of human S100A4 binding to myosin IIA peptide. AID 652163. S100A4/TAMRA-MyoIIA peptide fluorescence polarization. P26447. inhibition, % at 10.7 µM. 360,000 compounds, 0.14% hits;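 active = mean inhibition of at least 70% across replicates, with every replicate also reaching that level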
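Material: S100A4 monomer (human). Medium: Calcium-containing HEPES buffer, pH 7.2. Probe or stimulus: labelled myosin peptide probe, 5 nM. Compound dosing: one concentration per compound. Timing: polarization read 5 min after assay mix addition, stable 5–60 min. Benchmarks: DMSO as neutral control, TFP as positive control.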
SR-BI DiI-HDL act: enhances SR-BI lipid uptake from DiI-HDL; CHO ldlA[mSR-BI] cells, DiI-HDL uptake fluorescence, 3 h; 100 = double the neutral-control signal; activation, % at 12.5 µM; 320,000 compounds, 0.096% hits;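 active = mean replicate activation of at least 60% and every replicate at or above 60%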;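 note: 0% = median plate neutral-control signal and 100% = twice that signal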
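Material: SR-BI-overexpressing, LDLR-lacking CHO cells | Dosing: Single compound concentration, delivered by pin transfer | Probe or stimulus: Labelled HDL, 10 µg/mL | Signal: Bottom-read cell fluorescence after medium removal, ex 550/em 595 nm | Schedule: 3 h, 37 °C | Evaluation: HDL uptake via cellular fluorescence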
SR-BI DiI inh: inhibitors of mouse SR-BI mediated HDL lipid uptake | Q61009 | ldlA[mSR-BI] CHO cells, DiI-HDL uptake fluorescence, 3 h | inhibition, % at 12.5 µM | 320,000 compounds, 0.96% hits | AID 488896;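 active = mean replicate inhibition of at least 70% and a set share of replicates each scoring 70 or more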;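 note: 0% = median of neutral control wells and 100% = median of positive control wells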
Target sequence (Q61009 whole entry, looked up): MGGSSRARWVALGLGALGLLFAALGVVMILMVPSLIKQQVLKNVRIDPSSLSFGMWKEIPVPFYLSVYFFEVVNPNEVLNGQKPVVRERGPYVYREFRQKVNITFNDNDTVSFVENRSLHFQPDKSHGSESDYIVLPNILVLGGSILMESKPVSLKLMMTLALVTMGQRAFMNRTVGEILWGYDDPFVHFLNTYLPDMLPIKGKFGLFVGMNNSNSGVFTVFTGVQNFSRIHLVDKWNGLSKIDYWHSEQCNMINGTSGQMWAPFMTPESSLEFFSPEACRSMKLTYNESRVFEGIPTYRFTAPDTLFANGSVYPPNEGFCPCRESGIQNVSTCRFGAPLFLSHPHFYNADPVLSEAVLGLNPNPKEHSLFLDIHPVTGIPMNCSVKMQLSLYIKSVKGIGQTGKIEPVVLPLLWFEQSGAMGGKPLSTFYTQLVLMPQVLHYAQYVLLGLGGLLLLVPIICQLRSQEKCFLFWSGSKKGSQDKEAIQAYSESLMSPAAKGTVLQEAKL
dFosB act: mouse delta FosB homodimer activation | purified delta FosB, TAMRA-CDK5 oligo fluorescence polarization; percent of positive-control signal above neutral wells | activation, % at 25 µM | 340,000 compounds, 0.99% hits | AID 493131;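 active = mean activation above about 17%, with every replicate also reaching it, limit read from the data, passing the limit was not always enough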
RAD54 inh: RAD54 (human) branch migration inhibition; AID 602329; 360,000 compounds, 0.14% hits; Q92698; RAD54 Holliday junction branch migration, FAM/BHQ fluorescence; inhibition, % at 10.4 µM;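 active = mean normalized replicate activity at least 40 and at least half of replicates scoring 40 or more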;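 note: 0% = median of neutral control wells and 100% = median of positive control wells; inhibitors cause a drop in the FAM fluorescence signal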
PvdQ acylase: blocks Pseudomonas aeruginosa PvdQ acylase activity; purified PvdQ acylase, fluorescence plate reader; 340,000 compounds, 0.063% hits; inhibition, % at 10 µM; in the data active = inhibition above about 30%, passing the limit was not always enough;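 note: 0% = vehicle neutral wells and 100% = reference inhibitor wells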
* = called active by the depositor; ! = repeats disagree. Only some compounds are listed: those with a hit (about 1.6% of all), similar ones and a draw of the others.

What do the screens show for `C[C@H]1CN([C@@H](C)CO)C(=O)c2cccc(NC(=O)c3ccc(-c4nccs4)cc3)c2O[C@H]1CN(C)S(=O)(=O)c1cn(C)cn1`?
S100A4 MyoIIA: 7; RAD54 inh: -11

How did CCCCN1C(=O)/C(=C/C=C2\Oc3ccccc3N2CC)SC1=S do in these assays?
S100A4 MyoIIA: 28; SR-BI DiI-HDL act: -89; SR-BI DiI inh: 89*; dFosB act: -14; RAD54 inh: -35; PvdQ acylase: 5

What do the screens show for `Cc1cc(N/N=C/c2ccc(Cl)cc2)nc(NCc2ccccc2)n1`?
S100A4 MyoIIA: -11; SR-BI DiI-HDL act: -19; SR-BI DiI inh: 19; dFosB act: 53*; PvdQ acylase: -5

Results for CCOc1cc([N+](=O)[O-])cc(/C=N/NC(=O)c2c(-c3ccccc3)noc2C)c1O ?
SR-BI DiI-HDL act: -72; SR-BI DiI inh: 72*; dFosB act: -6; RAD54 inh: 6; PvdQ acylase: -4

How did COCC#Cc1cnc2c(c1)C(=O)N([C@H](C)CO)C[C@H](C)[C@H](CN(C)C(=O)C1CCC1)O2 do in these assays?
S100A4 MyoIIA: 133*; RAD54 inh: -19

What do the screens show for `COc1cc(C(=O)Nc2nc3ccccc3s2)ccc1OCc1c(C)noc1C`?
SR-BI DiI-HDL act: -67; SR-BI DiI inh: 67; dFosB act: 7; RAD54 inh: 4; PvdQ acylase: 11

What do the screens show for `COc1ccc(-c2c/c(=N\c3nc(-c4ccccc4)c(C)s3)c3ccccc3o2)cc1O`?
SR-BI DiI-HDL act: -80; SR-BI DiI inh: 80*; dFosB act: -11; RAD54 inh: -8; PvdQ acylase: -2

What do the screens show for `Nc1ncnc2c1ncn2[C@@H]1O[C@H](CNS(=O)(=O)c2cc(S(=O)(=O)c3ccccc3)cs2)[C@@H](O)[C@H]1O`?
S100A4 MyoIIA: 0; SR-BI DiI-HDL act: 130*; SR-BI DiI inh: -131; dFosB act: -6; RAD54 inh: -6; PvdQ acylase: -7

How did C=CCNC(=S)N/N=C/c1ccc(-c2cccc([N+](=O)[O-])c2)o1 do in these assays?
S100A4 MyoIIA: -2; SR-BI DiI-HDL act: -69; SR-BI DiI inh: 69; dFosB act: 1; PvdQ acylase: -17

Results for O=C(c1cc([N+](=O)[O-])ccc1N1CCCCC1)N1CCc2ccccc21 ?
S100A4 MyoIIA: -5; SR-BI DiI-HDL act: -76; SR-BI DiI inh: 76*; dFosB act: -8; PvdQ acylase: -9

How did COc1ccc2c3c([nH]c2c1)[C@H](CO)N(S(C)(=O)=O)CC31CN(C(=O)Nc2ccccc2)C1 do in these assays?
S100A4 MyoIIA: -7

How did COc1ccc(S(=O)(=O)Nc2cccc3c2O[C@@H](CN(C)C(=O)Nc2ccc(F)cc2)[C@@H](C)CN([C@@H](C)CO)C3=O)cc1 do in these assays?
S100A4 MyoIIA: -5; RAD54 inh: 0

How did O=C(/C=C/c1ccc(OC(F)F)cc1)Nc1cccc(S(=O)(=O)N2CCOCC2)c1 do in these assays?
S100A4 MyoIIA: 1; SR-BI DiI-HDL act: -80; SR-BI DiI inh: 80*; dFosB act: -14; RAD54 inh: -6; PvdQ acylase: 2

What do the screens show for `COc1ccc(Br)cc1/C=C/C(=O)c1ccc(NC(C)=O)cc1`?
S100A4 MyoIIA: -2; SR-BI DiI-HDL act: -77; SR-BI DiI inh: 76*; dFosB act: -5; PvdQ acylase: 6

Results for CCOc1cc(C(=O)N/N=C\c2cn(CC)nc2C)cc(OCC)c1OCC ?
SR-BI DiI-HDL act: -81; SR-BI DiI inh: 81*; dFosB act: -10; RAD54 inh: -6; PvdQ acylase: -6

How did CN1CCN(C(=O)C[C@@H]2CC[C@@H]3[C@H](COc4ccc(NC(=O)C5CCCC5)cc4C(=O)N3C)O2)CC1 do in these assays?
S100A4 MyoIIA: -7

How did CO[C@H]1CN(C)C(=O)c2ccc(NC(=O)c3ccccc3F)cc2OC[C@H](C)NC[C@@H]1C do in these assays?
S100A4 MyoIIA: 126*

What do the screens show for `COc1ccc(COc2cc(-c3cccc(OC)c3)nc3ccc(NC(=O)c4ccc(Cl)cc4)cc23)cc1`?
S100A4 MyoIIA: 3; SR-BI DiI-HDL act: -73; SR-BI DiI inh: 73*; dFosB act: inconclusive; RAD54 inh: -6; PvdQ acylase: 2
